Screens (PubChem BioAssay)
H9c2 TAG inh – inhibitors of triacylglycerol accumulation, primary screen, cell-based, uHTS, fluorescence, H9c2 | actives 0.66% (n = 230,000) | H9c2 cells, Nile Red lipid (TAG) fluorescence; cells loaded with 200 µM oleic acid | inhibition, % at 12.5 µM | AID 651582, 2012;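 active means pattern-corrected inhibition of lipid staining of at least 50% with the nuclear-stain viability signal not falling by more than 50%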
sPLA2-III inh – human group III sPLA2 inhibitors, primary screen, biochemical, QFRET, BODIPY PC-A2 liposome substrate. actives 0.56% (n = 370,000). QFRET BODIPY PC-A2 liposome hydrolysis, fluorescence. inhibition, % at 12.2 µM. Group 3 secretory phospholipase A2 (Homo sapiens), Q9NZ20;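 active means inhibition above mean plus 3 SD of compounds lying within the high and low control bounds, cut at about 19% in these data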
Target sequence (Q9NZ20 whole entry, looked up): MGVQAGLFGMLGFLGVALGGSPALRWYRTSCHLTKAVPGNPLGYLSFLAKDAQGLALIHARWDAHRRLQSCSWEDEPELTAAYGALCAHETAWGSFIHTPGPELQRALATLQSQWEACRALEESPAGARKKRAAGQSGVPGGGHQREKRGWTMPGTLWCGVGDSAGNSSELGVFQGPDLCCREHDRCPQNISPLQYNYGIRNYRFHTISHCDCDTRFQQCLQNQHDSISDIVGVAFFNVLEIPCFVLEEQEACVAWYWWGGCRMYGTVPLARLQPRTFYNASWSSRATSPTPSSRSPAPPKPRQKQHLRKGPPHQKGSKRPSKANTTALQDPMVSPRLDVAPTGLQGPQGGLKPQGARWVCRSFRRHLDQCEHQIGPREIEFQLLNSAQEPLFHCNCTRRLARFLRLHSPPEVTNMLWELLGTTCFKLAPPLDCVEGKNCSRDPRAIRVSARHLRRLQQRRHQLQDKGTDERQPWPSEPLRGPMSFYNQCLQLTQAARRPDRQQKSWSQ
Efflux pump mplx – inhibitors of Candida efflux pumps in yeast, primary screen, S. cerevisiae, Nile Red, multiplex; AID 485275, 2010; actives 0.44% (n = 330,000); inhibition, % at 10 µM; S. cerevisiae Candida pump triplex;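 active means plate passing quality check with inhibition over a set limit, or well fluorescence over plate mean plus 4 SD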;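 further: Nile Red retained in pooled yeast measured as flow cytometry median fluorescence; higher means more Nile Red kept so more efflux inhibition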
MT1-MMP act inh – blockers of MT1-MMP proenzyme processing, primary screen, HT1080 RFP-PRO-GFP cells, GFP/RFP fluorescence; Matrix metalloproteinase-14 (Homo sapiens), P50281; GFP/RFP ratio fluorescence, overnight; percent of plate control window, DMSO zero; GFP/RFP ratio change, % at 20 µM; actives 0.061% (n = 360,000); AID 651647, 2012;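 active means GFP/RFP ratio change of at least 30% with cell ATP level not reduced by more than half and red fluorescence within 50% of control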
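Assay system: HT1080 RFP-PRO-GFP cells | Dosing: 20 µM single dose, 1% DMSO | Incubation: Cells overnight before dosing, compound overnight, 37 °C, 5% CO2 | Evaluation: GFP/RFP fluorescence ratio | Control set: DMSO-only wells and HT1080 RFP-L50D-GFP cell wells as references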
H9c2 TAG conf – triacylglycerol accumulation inhibitors, retest, confirmation, cell-based, single concentration, Nile Red fluorescence, H9c2. shares compounds with H9c2 TAG inh. H9c2 lipid accumulation; cells loaded with 200 µM oleic acid. inhibition, % at 12.5 µM. AID 651629, 2012. actives 71% (n = 990);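 active means mean inhibition across replicates of 40% or more; inactive means mean inhibition below 40%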
Of the large screens only hits and unclear results are named; the others gave an inactive call (follow-up assays come after a bar, where shown). The list is not random: actives were taken first. Their share in the collection is about 1.3%.

Cc1nc2ccccc2n1Cc1ccccc1	none (no result: H9c2 TAG inh)
O=C(CCl)N(CCCNC(=O)C(F)(F)F)c1ccc([N+](=O)[O-])cc1	H9c2 TAG inh 67.9 | H9c2 TAG conf 55.9
COc1ccc(S(=O)(=O)N2CCOC2CNC(=O)C(=O)NCCc2ccccc2OC)cc1 (configuration not stated)	none
Cc1ccc(Cl)cc1NC(=S)N/N=C/c1cccc2ccccc12	H9c2 TAG inh 68.6 | H9c2 TAG conf 85.2
CC(C1CC1)N(Cc1ccccc1)C(=S)Nc1ccccc1 (configuration not stated)	none
CNC(=O)C1C(=S)NC(N)=C(C#N)C1c1ccccc1 (configuration not stated)	none (no result: H9c2 TAG inh)
COc1ccc(C(C)=O)cc1COC(=O)CSCC(=O)Nc1ccc(C)cc1	none
COc1ccccc1OCC(=O)Nc1ccc(S(=O)(=O)N(C)c2ccccc2)cc1	none
CC(=O)O[C@H]1C(=O)[C@@]2(C)C([C@H](OC(=O)c3ccccc3)[C@]3(O)C[C@H](OC(=O)[C@H](O)[C@@H](NC(=O)c4ccccc4)c4ccccc4)C(C)=C1C3(C)C)[C@]1(OC(C)=O)CO[C@@H]1C[C@H]2O (some centres not stated)	none (no result: H9c2 TAG inh)
CC1CCC(NC(=O)CCN2C(=O)C3C4C=CC(C4)C3C2=O)CC1 (configuration not stated)	none (no result: H9c2 TAG inh)
Cc1cc(C)cc(-n2c3ccc(NC(=O)Cc4cccc5ccccc45)cc3c(=O)n2C)c1	H9c2 TAG inh 50.9 (no result: Efflux pump mplx) | H9c2 TAG conf 49.6
CC(=O)c1cccc(OCc2cc(C(=O)NCc3nc(C)c(C)s3)no2)c1	none
COc1ccc(-c2oc(=O)c3cc(OC)c(OC)cc3c2/C=C/c2ccc([N+](=O)[O-])cc2)cc1	H9c2 TAG inh 54.0 | H9c2 TAG conf inactive
COc1ccccc1C=NN=C1c2ccccc2-c2ccccc21	none (no result: Efflux pump mplx)
CC1CCCCC1NC(=O)C1CCC(CNc2c(N3CCCCC3)c(=O)c2=O)CC1 (configuration not stated)	none
CCOc1ccc(CCNC(=O)c2cc([N+](=O)[O-])ccc2N2CCOCC2)cc1OCC	none
CCOC(=O)c1cc(-c2ccncc2)nc2c1c(C)nn2-c1ccccn1	H9c2 TAG inh 67.9 | H9c2 TAG conf 42.6
O=C(NCCS(=O)(=O)N1CCCCC1)c1ccc2c(c1)OCO2	none
COc1cc(-c2cc3nc(NCCOc4ccccc4)ccn3n2)cc(OC)c1OC	H9c2 TAG inh 54.1 (no result: Efflux pump mplx) | H9c2 TAG conf 49.0
Cc1cc(C)c2nc(-c3ccncc3)cc(C(=O)N3CCN(Cc4ccccc4Cl)CC3)c2c1	H9c2 TAG inh 62 | H9c2 TAG conf 59
CCCC1CCC2(CCCN2CCOC(=O)Nc2ccc(Br)cc2)CC1 (configuration not stated)	none (no result: H9c2 TAG inh, Efflux pump mplx, MT1-MMP act inh)
C=CCn1c(N)c(C(=O)Nc2ccccc2)c2nc3ccccc3nc21	H9c2 TAG inh 78 | H9c2 TAG conf 88
O=C(CSc1ccc(-c2cccc([N+](=O)[O-])c2)nn1)N1CCCC1	H9c2 TAG inh 60 | H9c2 TAG conf inactive
Cc1ccc(-n2nc(C(=O)NCc3ccc(C)o3)c3c4ccccc4n(C)c3c2=O)cc1	H9c2 TAG inh 53 | H9c2 TAG conf inactive
Cc1cccc(N2CN(S(=O)(=O)c3cccc([N+](=O)[O-])c3)c3nc4ccccc4nc32)c1	H9c2 TAG inh 54.3 | H9c2 TAG conf inactive
CCCCSc1nc2ccc(Nc3nc(N4CCOCC4)nc(N4CCOCC4)n3)cc2s1	H9c2 TAG inh 80 | H9c2 TAG conf 97
Cc1ccccc1NC(=O)CSc1nc2ccccc2c(=O)n1C	none
Cc1c(NC(=O)C2CCCN(S(=O)(=O)c3cccc4ccccc34)C2)c(=O)n(-c2ccccc2)n1C (configuration not stated)	none (no result: H9c2 TAG inh, Efflux pump mplx, MT1-MMP act inh)
Cc1cc(N2CCOCC2)n2nc(C)c(-c3ccccc3)c2n1	H9c2 TAG inh 59.9 | H9c2 TAG conf 46.1
CN(C)c1nc(-c2ccccn2)nnc1-c1ccccc1	none
COc1cc2c(c(OC)c1OC)-c1ccc(SC)c(=O)cc1C(NC=O)CC2 (configuration not stated)	H9c2 TAG inh 68.5 (no result: Efflux pump mplx) | H9c2 TAG conf 47.3
N=c1c(C(=O)NCc2ccc(F)cc2)cc2c(=O)n3ccccc3nc2n1CC1CCCO1 (configuration not stated)	H9c2 TAG inh 50.9 | H9c2 TAG conf inactive
Cn1c(=O)c(=O)n(C)c2cc(S(=O)(=O)N3CCCC3C(=O)NCc3cccnc3)ccc21 (configuration not stated)	none
COc1ccc(C(=O)NNC(=O)Cc2ccc(-c3ccccc3)cc2)cc1OC	H9c2 TAG inh 57 | H9c2 TAG conf inactive
Cc1ccc(-n2c(Cc3cccs3)nnc2SCC(=O)Nc2ccc(S(N)(=O)=O)cc2)cc1	none
Cc1cc(C)cc(CC(=O)N2CCC2(C)C(=O)NS(=O)(=O)c2ccc(Cl)s2)c1 (configuration not stated)	H9c2 TAG inh 75 (no result: Efflux pump mplx) | H9c2 TAG conf inactive
CC(C)(C)c1cc(NCc2ccccn2)n2ncc(-c3ccc(Cl)cc3)c2n1	H9c2 TAG inh 52 | H9c2 TAG conf 44
CCN(CC)C(=O)[C@H]1C[C@H](CC(=O)NCCCn2ccnc2)C(=O)N2CCc3c([nH]c4cc(CCC(=O)N(C)C)ccc34)[C@]12C	H9c2 TAG inh 53 | H9c2 TAG conf inactive
COc1cc(C2C3=C(COC3=O)Oc3cc4c(cc32)OCO4)ccc1O (configuration not stated)	H9c2 TAG inh 55 (no result: Efflux pump mplx) | H9c2 TAG conf 71
COc1cc(C2c3cc4c(cc3OC(C)(N3CCCC3)C2C)OCO4)cc(OC)c1OC (configuration not stated)	H9c2 TAG inh 56 (no result: Efflux pump mplx) | H9c2 TAG conf 56
CCCCCOC(=O)CCN1C(=O)/C(=C2\SC(=S)N(CCC(=O)OCCCCC)C2=O)SC1=S	none
CCOC(=O)N1C(=O)C[C@](Sc2ccc(OC)cc2)(C(=O)N2CCCC2)[C@H]1c1ccc(OC)cc1	none (no result: H9c2 TAG inh, Efflux pump mplx, MT1-MMP act inh)
CCCCNc1c(-c2ccc(-c3ccc(C(C)=O)cc3)c(OC)c2)nc2cc(C)ccn12	H9c2 TAG inh 58.0 | H9c2 TAG conf 41.2
Fc1cccc(Nc2nc(-c3ccncc3)nc3ccccc23)c1	H9c2 TAG inh 69 | H9c2 TAG conf 63
